HNF4A DNA FP = change in binding of human HNF4 alpha to DNA; P41235; HNF4a-FITC DNA binding, fluorescence polarization, 1 h; activity change, % at 10 µM; hit rate 0.3% among 360,000; in the data active means activity change above about 30%, passing the limit was not always enough
TPT1 inhibitor = blocks Candida albicans tRNA 2'-phosphotransferase; recombinant caTPT1, FP RNA substrate dephosphorylation; inhibition, % at 5 µM; hit rate 0.81% among 300,000;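 active means inhibition above the mean of all tested compounds plus 3 SD, set per screening campaign, cut at about 24% in these data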;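 further: plate controls were DMSO alone for no effect and ferristatin control at 100 nM for full effect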
CSN inh = inhibitors of human CSN-mediated cullin deneddylation; Q92905; Purified CSN, SCF-Nedd8-OG deneddylation, fluorescence polarization; inhibition, % at 12.5 µM; hit rate 0.38% among 360,000;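 active means pattern-corrected inhibition above about 35%, with an unprinted fluorescence ratio check between 0.5 and 1.5, limit read from the data, passing the limit was not always enough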;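 further: 0% = enzyme with substrate and 100% = substrate without enzyme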
Target sequence (Q92905 whole entry, looked up, one chain of several): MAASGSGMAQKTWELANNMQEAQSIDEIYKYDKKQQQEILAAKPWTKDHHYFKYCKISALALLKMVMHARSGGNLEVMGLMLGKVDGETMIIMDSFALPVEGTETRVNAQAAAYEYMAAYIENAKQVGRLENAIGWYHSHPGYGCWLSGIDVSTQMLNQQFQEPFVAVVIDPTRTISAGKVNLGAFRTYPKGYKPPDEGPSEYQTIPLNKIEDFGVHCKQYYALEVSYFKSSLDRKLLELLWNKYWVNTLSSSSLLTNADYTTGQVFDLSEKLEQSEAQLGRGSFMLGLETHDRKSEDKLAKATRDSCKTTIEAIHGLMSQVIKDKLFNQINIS
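Assay system: purified human Csn5 enzyme expressed in HEK293T cells; Input: 0.24 nM Csn5 enzyme, final concentration; Reagent: 10 nM SCFSkp2-Nedd8OG; Compound dosing: 12.5 µM single point; Times: reaction 90 min, room temperature; Technique: fluorescence polarization readout.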
CRFR2-BP ag = agonists of human CRF-binding protein/CRF-R2 receptor complex | HEK293 CRF-R2/CRF-BP, calcium dye fluorescence (FLIPR); percent of saturating CRF peptide response | activation, % at 13.2 µM | hit rate 0.46% among 350,000;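 active means activation of at least 50%, plus an integration ratio under a set limit after plate pattern correction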;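 further: plate controls were neutral control wells without compound for no effect and CRF at EC100 for full effect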
Rpn11 block = blocks the human proteasome subunit Rpn11 | hit rate 0.59% among 360,000 | calls only at 20 µM | human 26S proteasome, Ub4-pepOG fluorescence polarization; 20S core pre-blocked with epoxomicin | AID 588493 | O00487;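 active means inhibition at 20 µM, scaled to each plate's controls, above about 33%, limit read from the data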
CRFBP-R2 block = CRF-BP/CRF-R2 complex antagonism. AID 588475. hit rate 0.59% among 350,000. HEK293 CRF-R2/CRF-BP, CRF-induced calcium fluorescence. inhibition, % at 11.8 µM;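 active means inhibition of the ligand-induced calcium signal above about 50% at the single tested concentration, limit read from the data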
TPT1 inh confirm = TPT1 (C. albicans) inhibition, confirmation; shares compounds with TPT1 inhibitor; recombinant caTPT1, fluorescence polarization, RNase T1 coupled; inhibition, % at 5 µM; hit rate 74% among 2,400; AID 2149;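 active means inhibition above the primary screen limit, the mean inhibition of all tested compounds plus 3 SD, cut at about 25% in these data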
RNase T1 counter = blocks Aspergillus oryzae RNase T1, a TPT1 counter-screen | hit rate 83% among 2,400 | inhibition, % at 5 µM | RNase T1 cleavage, fluorescence polarization, 1536-well | shares compounds with TPT1 inhibitor | AID 2153;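 active means inhibition above the solvent-only control well mean plus 3 SD, limit set per screening run, cut at about 23% in these data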;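 further: plate controls were DMSO wells with enzyme for no effect and wells without RNase T1 for full effect; inhibitors block cleavage so intact labeled substrate keeps polarization high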
Target sequence (P00651 whole entry, looked up): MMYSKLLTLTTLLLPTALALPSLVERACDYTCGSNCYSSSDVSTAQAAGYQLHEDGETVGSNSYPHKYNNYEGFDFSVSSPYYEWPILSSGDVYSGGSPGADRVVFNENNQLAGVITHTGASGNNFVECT
An asterisk follows results filed as active; i = inactive; · = no result shown. Rows were chosen to be rich in hits. Some 2.3% of all compounds tested hit in one or more screens of this group.

SMILES | HNF4A DNA FP | TPT1 inhibitor | CSN inh | CRFR2-BP ag | Rpn11 block | CRFBP-R2 block | TPT1 inh confirm | RNase T1 counter
CN(C)/C=C(\C(=O)c1cccc(Cl)c1)c1nnnn1-c1ccccc1 | 1 | 3 | 1 | 0 | i | 9 | · | ·
Oc1[nH]c2ccccc2c1N=Nc1ccccc1F | 72 | 138* | -96 | 145* | · | -77 | 129* | 130*
COc1ccc(C(=O)c2sc3nc(C)cc(-c4cccs4)c3c2N)cc1OC | 36 | 73* | 20 | 108* | · | -132 | 73* | 78*
Cc1ccc(/C=C2\Sc3ccccc3C2=O)s1 | -1 | 44* | -2 | 17 | i | -41 | 58* | 70*
CC(=O)N1CCc2cc(S(=O)(=O)CCC(=O)N3CCN(c4cc(C)ccc4C)CC3)ccc21 | 2 | 0 | 2 | 0 | i | -17 | · | ·
COC(=O)c1ccc(NC(=O)CCc2nnc3ccc(NCc4ccco4)nn23)cc1 | 3 | 2 | -3 | -1 | i | 12 | · | ·
C/C(=N\Nc1ccc([N+](=O)[O-])cc1)c1ccc(N)cc1 | 20 | 37* | 2 | 0 | i | 24 | 34* | 46*
Cc1cccc2cc(/C=N/Nc3ccc(C(=O)O)cc3)c(Cl)nc12 | 11 | 25* | 4 | 2 | i | -14 | 42* | 54*
Cc1cc(C)n2c(NC3CCCCC3)c(-c3ccc(F)cc3)nc2n1 | 4 | · | 10 | · | · | · | · | ·
COc1ccccc1NC(=O)CSc1n[nH]c(-c2cccnc2)n1 | 0 | 3 | 5 | 1 | i | 7 | · | ·
COc1ccc2c(c1)CC/C(=C\Nc1ccc3c(c1)OCO3)C2=O | 45* | 65* | 15 | 5 | · | -23 | 74* | 87*
O=C(/C=C/c1ccc(N2CCC(c3ccccc3)=N2)cc1)c1ccccc1 | · | 115* | · | 311* | · | -284 | 119* | 114*
O=C(O)c1ccc(N/N=C/C2=C(N3CCOCC3)C(=C\c3ccccc3)/CC2)cc1 | 35* | 101* | 11 | 34 | · | -38 | 119* | 124*
Nc1c(C(=O)NCCN2CCOCC2)c2nc3ccccc3nc2n1CCc1ccccc1F | 4 | 6 | 0 | 0 | i | -4 | · | ·
COc1ccccc1NC(=O)c1ccc(NC(=O)COC(=O)c2ccc(O)cc2)cc1 | -4 | · | -1 | -1 | i | 12 | · | ·
O=C(Nc1ccc2c(c1)OCO2)[C@@H]1[C@@H]2C(=O)N(C3CCCCC3)C(=O)[C@@H]2C2c3ccccc3C=CN21 (stereo partly specified) | · | 62* | · | · | · | · | 52* | 63*
Cc1cc(C(=O)Nc2cccc(C(=O)O)c2)c(C)o1 | 0 | 2 | 0 | -1 | i | -3 | · | ·
O=C(N/N=C/c1ccccc1F)c1cccc(NC(=O)c2ccccc2Cl)c1 | 1 | 2 | -3 | -1 | i | -6 | · | ·
C=CCN1C(=O)/C(=C2/Sc3ccccc3N2CC)SC1=S | -1 | 5 | 2 | 11 | · | -10 | · | ·
CNc1ccc(Br)cc(C(=O)/C=C/c2cccc(OC)c2OC)c1=O | 0 | 41* | 15 | 2 | i | 6 | 65* | 76*
CC1=[N+](CC(=O)c2ccccc2)CCn2cccc21 | 2 | 49* | -12 | 4 | i | -15 | -2 | 1
Cc1ccc(O)c(-c2cc(C(F)(F)C(F)F)[nH]n2)c1 | 0 | 1 | -4 | 0 | i | 6 | · | ·
COc1nc(N)c(S(=O)(=O)c2ccccc2C)cc1C#N | 5 | 11 | 1 | -6 | i | 12 | · | ·
Cc1ccc(S(=O)(=O)N(C)C)cc1NC(=O)CN1C(=O)NC2(CCCCCC2)C1=O | 1 | 3 | -3 | 1 | i | -14 | · | ·
CCOc1ccc(C2/C(=C(\O)c3cccc(OC)c3)C(=O)C(=O)N2c2ccccn2)cc1OC (stereo unspecified) | -2 | -1 | 1 | -1 | i | -6 | · | ·
CCOC(=O)/C(C#N)=N/Nc1c(S(=O)(=O)Cc2ccco2)csc1C(=O)OC | 0 | -2 | -2 | -3 | i | -2 | · | ·
O=C1CC(=O)N(CCc2ccccc2)C(=O)N1CCc1ccccc1 | 4 | 40* | 0 | 1 | i | 25 | 5 | 9
CC(C)(C)NS(=O)(=O)c1cc(C(=O)Nc2sccc2C#N)ccc1Cl | 28 | 36* | 31 | 37 | · | 41 | 32* | 43*

Bioassay records (PubChem)
